# Source: PubChem BioAssay (several laboratories)
# RanGTP-Impb inh = disruptors of Ran-importin-beta complex formation – biochemical, FRET, CFP-Ran, YFP-importin-beta, homogeneous, primary screen; cell-free CFP-Ran/YFP-importin-beta FRET ratio; inhibition, % (concentration not given with the values); 300,000 compounds, 1.1% hits; AID 2216;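 active = more than half of the replicate wells show a fall in the fluorescence ratio signal beyond about 16%, limit read from the data, passing the limit was not always enough; inconclusive = exactly half of the replicate wells pass the set limit; inactive = fewer than half of replicates pass the limit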
# Runt-CBFb FRET = blocks binding of human RUNX1 Runt domain to CBFb; Q01196+Q13951; Cerulean-Runt/Venus-CBFb FRET ratio 530/480, 1 h; inhibition, % at 20 µM; 220,000 compounds, 0.46% hits; AID 1496;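 active = inhibition over about 50% at 20 µM in the single-dose screen, limit read from the data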
# Target sequence (Q01196 whole entry, looked up, the tested form may be a part): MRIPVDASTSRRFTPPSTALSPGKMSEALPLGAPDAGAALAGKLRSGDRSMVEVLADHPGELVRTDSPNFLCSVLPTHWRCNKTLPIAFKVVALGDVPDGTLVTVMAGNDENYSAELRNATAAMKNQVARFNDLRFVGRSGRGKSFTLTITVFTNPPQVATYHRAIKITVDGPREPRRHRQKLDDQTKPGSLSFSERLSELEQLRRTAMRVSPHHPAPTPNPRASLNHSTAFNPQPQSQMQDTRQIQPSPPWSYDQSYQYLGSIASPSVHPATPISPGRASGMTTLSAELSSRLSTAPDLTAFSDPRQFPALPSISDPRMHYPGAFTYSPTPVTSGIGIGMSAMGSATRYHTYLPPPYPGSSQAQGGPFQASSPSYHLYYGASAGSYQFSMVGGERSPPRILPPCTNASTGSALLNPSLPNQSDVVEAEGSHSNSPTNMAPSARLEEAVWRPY
# Target sequence (Q13951 whole entry, looked up, the tested form may be a part): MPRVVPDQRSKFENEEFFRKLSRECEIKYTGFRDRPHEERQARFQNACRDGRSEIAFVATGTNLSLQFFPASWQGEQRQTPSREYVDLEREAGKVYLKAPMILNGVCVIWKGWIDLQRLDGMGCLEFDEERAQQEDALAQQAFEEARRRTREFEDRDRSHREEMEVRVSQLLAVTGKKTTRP
#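 System: Cerulean-labeled Runt domain protein | Quantity: 100 nM of each labeled protein | Schedule: 1 h compound exposure, room temperature | Detection: Fluorescence energy transfer, 422 nm excitation, 530/480 nm emission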
# TNF death inh = inhibitors of TNF-alpha induced necroptosis in Jurkat FADD-/- cells; 220,000 compounds, 0.068% hits; Jurkat FADD-/- TNF necroptosis rescue, ATP luminescence, 24 h; 0 = TNF only, 100 = no-TNF cells; activation (protection from cell death), % at 10 µM;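 active = activation, meaning protection from cell death, of at least 50% relative to plate controls; inactive = activation below 50%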;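 note: necroptosis triggered by 40 ng/mL TNF-alpha added together with compound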
# Hck Nef HTS = blocks Nef-activated human Hck kinase; inhibition, % at 20 µM; P08631; 220,000 compounds, 0.68% hits; Recombinant Hck-YEEI plus Nef, Z-Lyte FRET kinase assay;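 active = Hck-Nef kinase inhibition above about 50%, limit read from the data; inactive = inhibition below that limit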
# L929 necroptosis = blocks zVAD induced death of L929 cells | L929 zVAD necroptosis rescue, ATP luminescence, 24 h; with zVAD 60 µM | viability rescue, % at 10 µM | 220,000 compounds, 0.38% hits;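 active = activation, scaled between plate controls, above about 75%, limit read from the data; inactive = activation under that limit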
# Runt-SMMHC FRET = blocks binding of human RUNX1 Runt domain to CBFb-SMMHC; Q01196+Q13951; Cerulean-Runt/Venus-CBFb-SMMHC FRET ratio 530/480, 1 h; inhibition, % at 20 µM; 220,000 compounds, 0.74% hits; AID 1434;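 active = mean inhibition across duplicate retests at 20 µM reaching about 50%, limit read from the data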;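 note: inhibitors lower the FRET ratio by blocking Runt binding to CBFb-SMMHC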
# Hits are given with their value; i = inactive; ? = inconclusive; nt = not tested or not shown; + = active, no number. Shown are actives, neighbours in structure and some others; about 2.1% of the full set was active somewhere.
SMILES,RanGTP-Impb inh,Runt-CBFb FRET,TNF death inh,Hck Nef HTS,L929 necroptosis,Runt-SMMHC FRET
CCOC(=O)C1=CN(CC2CCCO2)C=C(C(=O)OCC)C1c1ccccc1C(F)(F)F (stereo unspecified),i,109,i,i,i,91
Cc1cc(C)cc(OC(=O)C23CCC(C)(C(=O)O2)C3(C)C)c1 (stereo unspecified),i,i,i,i,i,i
COCC(C)NC(=O)c1cc2c(ccc3ccccc32)oc1=O (stereo unspecified),29,nt,nt,nt,nt,nt
O=[N+]([O-])c1ccc(COP(=O)(O)OCc2ccc([N+](=O)[O-])cc2)cc1,i,nt,nt,nt,nt,nt
CCOC(=O)C1C(c2ccc(OC)cc2)N(C)OC1(O)C(F)(F)F (stereo unspecified),22,i,i,i,i,i
C=CCc1cccc(/C=N/NC(=O)c2ccccc2Br)c1O,i,i,i,i,i,i
CC(C)C(=O)Nc1ncc(Cc2ccc(Cl)cc2)s1,i,nt,i,i,i,nt
N#CC1=C(N)C2=C(N3CCCCC3)CCCC2C1(C#N)C#N (stereo unspecified),i,i,i,i,i,i
Cc1c(C(=O)Nc2c3c(nn2C(C)(C)C)CS(=O)(=O)C3)cccc1[N+](=O)[O-],i,nt,nt,nt,nt,nt
Cc1ccc(-c2cc3nc(C)cc(NCc4ccco4)n3n2)cc1,38,i,i,i,i,i
S=c1[nH]nc(-c2ccccn2)n1/N=C/c1ccc(Cl)c(Cl)c1,i,i,i,i,i,i
NNc1ccc(Cc2ccc(Cl)cc2Cl)nn1,?,i,i,i,i,i
CCOc1ccccc1OCC(=O)Nc1nc2ccccc2[nH]1,i,i,i,i,i,i
O=[N+]([O-])c1ccc(-c2cn3nc(-c4ccccc4)c(-c4ccccc4)nc3n2)cc1,42,i,i,i,i,i
CC1CN(CC(=O)NN=C(c2ccccc2)c2ccccc2)CC(C)O1 (stereo unspecified),i,i,i,i,i,i
O=c1oc2cc(O)ccc2cc1-c1ccccc1,139.8,nt,nt,nt,nt,nt
COc1ccc(Cl)cc1NC(=S)NCCSc1ccc(C)cc1,i,i,i,i,i,i
CNC(=O)c1c(NC(=O)c2ccc(S(=O)(=O)N3CC(C)OC(C)C3)cc2)sc2c1CCN(C(C)C)C2 (stereo unspecified),62.3,nt,nt,nt,nt,nt
CCCCC(=O)Nc1nn(CCC)c2nc3ccccc3cc12,63,i,i,i,i,i
O=c1nc(/C=C/c2ccc(-c3ccc(F)cc3)o2)cc(C(F)(F)F)[nH]1,i,106,i,i,i,81
COC(=O)c1cc2c(=O)n3ccccc3nc2n(C(C)C)c1=N,nt,nt,i,+,i,nt
CC(=O)Nc1ccc(NC(=O)Nc2ccc3c(c2)N(C)C(=O)CS3)cc1,i,i,i,i,i,i
Cc1ccc(C)n1-c1cc([N+](=O)[O-])ccc1-n1ccnc1,i,i,i,i,i,i
CSc1ccc(C(=O)C2CCCN(C(=O)c3nonc3C)C2)cc1 (stereo unspecified),i,nt,nt,nt,nt,nt
CCc1ccc(-c2cc(C(F)(F)F)n3nc(C(=O)Nc4c(C)nn(Cc5ccccc5C)c4C)cc3n2)s1,35,i,i,i,i,i
SMILES,RanGTP-Impb inh,Runt-CBFb FRET,TNF death inh,Hck Nef HTS,L929 necroptosis,Runt-SMMHC FRET
COc1ccc2nc(C)c(C(N)=O)cc2c1,?,i,i,i,i,i
O=C(CSCc1ccc(F)cc1)Nc1ccc(F)cc1,i,i,79,i,i,i
Cc1cccn2c(=O)c3cc(C(=O)NC(C)c4ccccc4)c(=N)n(CCCn4ccnc4)c3nc12 (stereo unspecified),+,i,i,+,i,88
Cc1ccc(C2C(C#N)=C(N)SC(N)=C2C#N)c(C)c1,47,i,i,i,i,i
Cc1ccc([C@@H]2[C@@H]3C(=O)N(C)C(=O)[C@@H]3[C@]3(Cc4ccccc4)C(=O)N(Cc4ccccn4)CC(=O)N23)o1,i,nt,nt,nt,nt,nt
Cc1ccc2nc(C)c(C(=O)NN=C3CCCCCC3)n2c1,i,i,i,i,i,i
CCN1CCN(c2nc3ccccn3c(=O)c2/C=C(\C#N)S(=O)(=O)c2ccccc2)CC1,76.8,i,i,i,i,i
Cc1ccc(NC(=S)NCCN2CCOCC2)cc1F,i,i,i,i,i,i
O=C(NC(=S)NCc1ccco1)c1ccccc1[N+](=O)[O-],i,nt,nt,nt,nt,nt
Cc1ccc(C)c(NC(=O)/C(C#N)=C/c2cn(CC(=O)NCc3ccco3)c3ccccc23)c1,98,i,i,i,i,i
Cc1ccc(C(CC(=O)O)NC(=O)CN2C(=O)c3ccccc3C2=O)cc1 (stereo unspecified),70,nt,nt,nt,nt,nt
CCOC(=O)c1c[nH]c2ccc3ccccc3c2c1=O,i,nt,nt,nt,nt,nt
C#CCOc1ccc(C2C(C#N)=C(N)Oc3cc(O)ccc32)cc1 (stereo unspecified),66.5,nt,nt,nt,nt,nt
Cc1ccc(C(=O)/C=C/c2c[nH]c3ccccc23)cc1,54.2,i,i,i,i,i
COc1ccc2[nH]c(C(=O)Nc3ccc4c(c3)OCO4)cc2c1,i,i,i,i,i,i
COc1ccc2o/c(=N\O)c(C(=O)Nc3ccccc3OC)cc2c1,i,i,i,i,i,nt
Cc1ccc(NC(=O)CN2C(=O)S/C(=C\c3cccn3-c3cccc(C(=O)O)c3)C2=O)cc1C,i,i,i,50,i,i
Cc1ccc(S(=O)(=O)CCN2C=CC(C(F)(F)F)=NCC2)cc1,i,i,i,i,i,i
O=C1C(=O)N(CCN2CCOCC2)C(c2ccccn2)/C1=C(/O)c1ccccc1 (stereo unspecified),24,i,i,i,i,i
CN(C)CC(O)CN1C(=O)NC(C)(C)C1=O (stereo unspecified),i,nt,i,i,i,nt
N=c1oc2cc(O)ccc2cc1C(=O)Nc1ccc(F)cc1,171,nt,nt,nt,nt,nt
COc1ccc(/C=C/C(=O)c2ccccc2)c(OC)c1,i,i,i,i,i,i
O=C(NNc1ccccc1[N+](=O)[O-])Nc1cccc(Cl)c1,i,i,i,i,i,i
COC(=O)c1ccc(NC(=S)NNC(=O)c2ccccc2)cc1,i,i,i,i,i,i
CCN1/C(=C2/SC(=S)N(NC(C)=O)C2=O)Sc2ccc(OC)cc21,34,nt,nt,nt,nt,nt
SMILES,RanGTP-Impb inh,Runt-CBFb FRET,TNF death inh,Hck Nef HTS,L929 necroptosis,Runt-SMMHC FRET
CC(C)N1CCc2c(sc(NC(=O)CCS(=O)(=O)c3ccccc3)c2C(N)=O)C1,153,nt,nt,nt,nt,nt
COc1cc2ccccc2cc1C(=O)Nc1sc2c(c1C(N)=O)CCN(C(C)C)C2,47,nt,nt,nt,nt,nt
C/C(=N\NC(=O)c1ccccc1)c1ccc(NC(=O)c2cccs2)cc1,i,i,i,i,i,i
N#Cc1c(Cl)nc(SCc2ccccc2)nc1-c1ccccc1,nt,112.9,i,i,i,i
CCCCNC(=O)[C@@H]1CC=C[C@@H]2CCN(C3CC3)C(=O)[C@@H]21,i,nt,nt,nt,nt,nt
CN1/C(=C\C=C(/C#N)C(=O)Nc2ccc(Cl)cc2)C(C)(C)c2ccccc21,28,i,i,i,i,i
Cc1nn(Cc2ccc([N+](=O)[O-])cc2)c(=O)n1-c1cccc(Cl)c1,20.4,i,i,i,i,i
CC(=O)Nc1cc2c(ccc3ccccc32)oc1=O,?,i,i,i,i,i
N#CCC(=O)N/N=C/c1cc(Br)ccc1OCc1cccc2ccccc12,i,nt,nt,nt,nt,nt
CCCCCCOC(=O)C(C#N)c1nc2ccccc2nc1N1CCCCC1 (stereo unspecified),30.6,i,i,i,i,i
O=c1[nH]c2ccccc2nc1/C=C/c1ccc(F)cc1,38,i,i,i,i,i
